# ChEMBL document CHEMBL1156261, “Evaluation of substituted N,N'-diarylsulfonamides as activators of the tumor cell specific M2 isoform of pyruvate kinase” (J Med Chem, 2010)
# Activity calls are given as the source filed them. No rule for the calls is given here.
# Biological target: Pyruvate kinase PKLR (Homo sapiens) (UniProt P30613)
# Assay: Activation of PKL assessed as ATP product formation by luminescent pyruvate kinase-luciferase coupled assay relative to control
# Set-up: concentration or dose not given beside the values
# Outline: (§1)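 Luciferase-coupled ATP production assay run as for PKM2: imidazole pH 7.2 buffer with KCl, MgCl2, Tween 20 and BSA, 0.1 mM ADP, 0.5 mM PEP, 1 h at r.t., Kinase-Glo luminescence. Enzyme final concentrations were PKM1 1 nM, PKL 0.1 nM, PKR 0.1 nM. % activation normalized to DMSO (neutral) and no-enzyme controls.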
# Chain of Pyruvate kinase PKLR (Homo sapiens) (P30613 whole entry, looked up): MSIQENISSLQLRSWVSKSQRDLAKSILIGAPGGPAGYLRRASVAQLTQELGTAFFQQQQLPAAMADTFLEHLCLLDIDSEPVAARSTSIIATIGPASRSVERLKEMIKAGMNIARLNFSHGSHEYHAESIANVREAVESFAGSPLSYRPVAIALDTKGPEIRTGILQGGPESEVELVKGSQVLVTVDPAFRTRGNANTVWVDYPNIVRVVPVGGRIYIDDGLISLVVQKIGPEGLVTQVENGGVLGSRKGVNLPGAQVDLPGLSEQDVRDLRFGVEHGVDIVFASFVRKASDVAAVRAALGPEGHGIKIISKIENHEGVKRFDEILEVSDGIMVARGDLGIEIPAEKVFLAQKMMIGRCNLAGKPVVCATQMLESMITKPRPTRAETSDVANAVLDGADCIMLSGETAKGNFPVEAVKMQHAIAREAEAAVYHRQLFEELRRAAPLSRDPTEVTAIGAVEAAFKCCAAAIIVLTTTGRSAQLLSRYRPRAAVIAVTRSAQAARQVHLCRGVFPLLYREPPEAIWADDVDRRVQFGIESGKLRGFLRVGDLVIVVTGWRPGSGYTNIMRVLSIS
row,Structure (SMILES),Activity [%]
1,O=S(=O)(c1ccc2c(c1)OCCO2)C1CCN(S(=O)(=O)c2c(F)cccc2F)CC1,< 30
2,O=S(=O)(N[C@H]1CC[C@H](NS(=O)(=O)c2c(F)cccc2F)CC1)c1ccc2c(c1)OCCO2,< 30
3,C[C@@H]1CN(S(=O)(=O)c2c(F)cccc2F)CCN1S(=O)(=O)c1ccc2c(c1)OCCO2,< 30
4,COc1ccc(S(=O)(=O)N2CCN(S(=O)(=O)c3ccc(OC)cc3)CC2)cc1,< 30
5,O=S(=O)(c1ccc2c(c1)OCCO2)N1CCN(S(=O)(=O)c2cc(F)c(F)cc2F)CC1,< 30
6,O=S(=O)(c1ccc2c(c1)OCCO2)N1CCN(S(=O)(=O)c2ccccc2F)CC1,< 30
7,O=S(=O)(c1ccc2ccccc2c1)N1CCN(S(=O)(=O)c2c(F)cccc2F)CC1,< 30
8,O=S(=O)(NCCCNS(=O)(=O)c1c(F)cccc1F)c1ccc2c(c1)OCCO2,< 30

# Biological target: Pyruvate kinase PKLR (Homo sapiens) (UniProt P30613)
# Assay: Activation of PKR assessed as pyruvate formation by fluorescent pyruvate kinase-lactate dehydrogenase coupled assay relative to control
# Set-up: concentration or dose not given beside the values
row,Structure (SMILES),Activity [%]
1,O=S(=O)(c1ccc2c(c1)OCCO2)C1CCN(S(=O)(=O)c2c(F)cccc2F)CC1,< 30
2,O=S(=O)(N[C@H]1CC[C@H](NS(=O)(=O)c2c(F)cccc2F)CC1)c1ccc2c(c1)OCCO2,< 30
3,C[C@@H]1CN(S(=O)(=O)c2c(F)cccc2F)CCN1S(=O)(=O)c1ccc2c(c1)OCCO2,< 30
4,COc1ccc(S(=O)(=O)N2CCN(S(=O)(=O)c3ccc(OC)cc3)CC2)cc1,< 30
5,O=S(=O)(c1ccc2c(c1)OCCO2)N1CCN(S(=O)(=O)c2cc(F)c(F)cc2F)CC1,< 30
6,O=S(=O)(c1ccc2c(c1)OCCO2)N1CCN(S(=O)(=O)c2ccccc2F)CC1,< 30
7,O=S(=O)(c1ccc2ccccc2c1)N1CCN(S(=O)(=O)c2c(F)cccc2F)CC1,< 30
8,O=S(=O)(NCCCNS(=O)(=O)c1c(F)cccc1F)c1ccc2c(c1)OCCO2,< 30

# Biological target: T1, Pyruvate kinase PKM (Homo sapiens, UniProt P14618)
# Assay: Activation of PKM2 assessed as ATP product formation at 57 uM by luminescent pyruvate kinase-luciferase coupled assay relative to fructose-1,6-bis-phosphate
# Outline: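 Recombinant human PKM2 (0.1 nM final) in 50 mM imidazole pH 7.2, 50 mM KCl, 7 mM MgCl2, 0.01% Tween 20, 0.05% BSA; 0.1 mM ADP, 0.5 mM PEP; 1 h at r.t., then Kinase-Glo luciferase read of ATP formed. Activation % = (c−n)/(n−i)×100 against DMSO and no-enzyme controls; 100% ≈ 2-fold over basal signal. Max response taken at 57 μM; three separate experiments.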
# T1 sequence (P14618 2-531 limits assumed): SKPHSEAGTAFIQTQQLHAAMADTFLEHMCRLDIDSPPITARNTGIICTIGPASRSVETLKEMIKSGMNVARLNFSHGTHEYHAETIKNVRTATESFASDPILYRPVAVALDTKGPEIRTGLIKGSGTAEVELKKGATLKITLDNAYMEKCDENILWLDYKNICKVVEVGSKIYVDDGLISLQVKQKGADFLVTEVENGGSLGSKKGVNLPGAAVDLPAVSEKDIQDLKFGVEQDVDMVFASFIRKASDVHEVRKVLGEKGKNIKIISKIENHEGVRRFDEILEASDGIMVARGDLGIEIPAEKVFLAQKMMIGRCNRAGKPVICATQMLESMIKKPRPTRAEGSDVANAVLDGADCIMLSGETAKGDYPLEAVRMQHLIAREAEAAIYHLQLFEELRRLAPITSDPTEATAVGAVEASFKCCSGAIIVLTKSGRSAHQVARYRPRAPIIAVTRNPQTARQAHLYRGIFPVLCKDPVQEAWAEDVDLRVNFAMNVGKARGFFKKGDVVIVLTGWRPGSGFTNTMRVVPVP
row,Structure (SMILES),Activity [%]
1,O=S(=O)(c1ccc2c(c1)OCCO2)C1CCN(S(=O)(=O)c2c(F)cccc2F)CC1,110
2,O=S(=O)(N[C@H]1CC[C@H](NS(=O)(=O)c2c(F)cccc2F)CC1)c1ccc2c(c1)OCCO2,90.8
3,C[C@@H]1CN(S(=O)(=O)c2c(F)cccc2F)CCN1S(=O)(=O)c1ccc2c(c1)OCCO2,98.8
4,COc1ccc(S(=O)(=O)N2CCN(S(=O)(=O)c3ccc(OC)cc3)CC2)cc1,87.6
5,O=S(=O)(c1ccc2c(c1)OCCO2)N1CCN(S(=O)(=O)c2cc(F)c(F)cc2F)CC1,105
6,O=S(=O)(c1ccc2c(c1)OCCO2)N1CCN(S(=O)(=O)c2ccccc2F)CC1,114
7,O=S(=O)(c1ccc2ccccc2c1)N1CCN(S(=O)(=O)c2c(F)cccc2F)CC1,138
8,O=S(=O)(NCCCNS(=O)(=O)c1c(F)cccc1F)c1ccc2c(c1)OCCO2,106

# Biological target: T1, Pyruvate kinase PKM
# Assay: Activation of PKM1 assessed as pyruvate formation by fluorescent pyruvate kinase-lactate dehydrogenase coupled assay
row,Structure (SMILES),Activity
1,O=S(=O)(c1ccc2c(c1)OCCO2)C1CCN(S(=O)(=O)c2c(F)cccc2F)CC1,inactive
2,O=S(=O)(N[C@H]1CC[C@H](NS(=O)(=O)c2c(F)cccc2F)CC1)c1ccc2c(c1)OCCO2,inactive
3,C[C@@H]1CN(S(=O)(=O)c2c(F)cccc2F)CCN1S(=O)(=O)c1ccc2c(c1)OCCO2,inactive
4,COc1ccc(S(=O)(=O)N2CCN(S(=O)(=O)c3ccc(OC)cc3)CC2)cc1,inactive
5,O=S(=O)(c1ccc2c(c1)OCCO2)N1CCN(S(=O)(=O)c2cc(F)c(F)cc2F)CC1,inactive
6,O=S(=O)(c1ccc2c(c1)OCCO2)N1CCN(S(=O)(=O)c2ccccc2F)CC1,inactive
7,O=S(=O)(c1ccc2ccccc2c1)N1CCN(S(=O)(=O)c2c(F)cccc2F)CC1,inactive
8,O=S(=O)(NCCCNS(=O)(=O)c1c(F)cccc1F)c1ccc2c(c1)OCCO2,inactive

# Biological target: Pyruvate kinase PKLR (Homo sapiens) (UniProt P30613)
# Assay: Activation of PKR assessed as ATP product formation by luminescent pyruvate kinase-luciferase coupled assay relative to control
# Set-up: concentration or dose not given beside the values
# Outline: as §1
row,Structure (SMILES),Activity [%]
1,O=S(=O)(c1ccc2c(c1)OCCO2)C1CCN(S(=O)(=O)c2c(F)cccc2F)CC1,< 30
2,O=S(=O)(N[C@H]1CC[C@H](NS(=O)(=O)c2c(F)cccc2F)CC1)c1ccc2c(c1)OCCO2,< 30
3,C[C@@H]1CN(S(=O)(=O)c2c(F)cccc2F)CCN1S(=O)(=O)c1ccc2c(c1)OCCO2,< 30
4,COc1ccc(S(=O)(=O)N2CCN(S(=O)(=O)c3ccc(OC)cc3)CC2)cc1,< 30
5,O=S(=O)(c1ccc2c(c1)OCCO2)N1CCN(S(=O)(=O)c2cc(F)c(F)cc2F)CC1,< 30
6,O=S(=O)(c1ccc2c(c1)OCCO2)N1CCN(S(=O)(=O)c2ccccc2F)CC1,< 30
7,O=S(=O)(c1ccc2ccccc2c1)N1CCN(S(=O)(=O)c2c(F)cccc2F)CC1,< 30
8,O=S(=O)(NCCCNS(=O)(=O)c1c(F)cccc1F)c1ccc2c(c1)OCCO2,< 30

# Biological target: T1, Pyruvate kinase PKM
# Assay: Activation of PKM1 assessed as ATP product formation by luminescent pyruvate kinase-luciferase coupled assay
# Outline: as §1
row,Structure (SMILES),Activity
1,O=S(=O)(c1ccc2c(c1)OCCO2)C1CCN(S(=O)(=O)c2c(F)cccc2F)CC1,inactive
2,O=S(=O)(N[C@H]1CC[C@H](NS(=O)(=O)c2c(F)cccc2F)CC1)c1ccc2c(c1)OCCO2,inactive
3,C[C@@H]1CN(S(=O)(=O)c2c(F)cccc2F)CCN1S(=O)(=O)c1ccc2c(c1)OCCO2,inactive
4,COc1ccc(S(=O)(=O)N2CCN(S(=O)(=O)c3ccc(OC)cc3)CC2)cc1,inactive
5,O=S(=O)(c1ccc2c(c1)OCCO2)N1CCN(S(=O)(=O)c2cc(F)c(F)cc2F)CC1,inactive
6,O=S(=O)(c1ccc2c(c1)OCCO2)N1CCN(S(=O)(=O)c2ccccc2F)CC1,inactive
7,O=S(=O)(c1ccc2ccccc2c1)N1CCN(S(=O)(=O)c2c(F)cccc2F)CC1,inactive
8,O=S(=O)(NCCCNS(=O)(=O)c1c(F)cccc1F)c1ccc2c(c1)OCCO2,inactive

# Biological target: Pyruvate kinase PKLR (Homo sapiens) (UniProt P30613)
# Assay: Activation of PKL assessed as pyruvate formation by fluorescent pyruvate kinase-lactate dehydrogenase coupled assay relative to control
# Set-up: concentration or dose not given beside the values
row,Structure (SMILES),Activity [%]
1,O=S(=O)(c1ccc2c(c1)OCCO2)C1CCN(S(=O)(=O)c2c(F)cccc2F)CC1,< 30
2,O=S(=O)(N[C@H]1CC[C@H](NS(=O)(=O)c2c(F)cccc2F)CC1)c1ccc2c(c1)OCCO2,< 30
3,C[C@@H]1CN(S(=O)(=O)c2c(F)cccc2F)CCN1S(=O)(=O)c1ccc2c(c1)OCCO2,< 30
4,COc1ccc(S(=O)(=O)N2CCN(S(=O)(=O)c3ccc(OC)cc3)CC2)cc1,< 30
5,O=S(=O)(c1ccc2c(c1)OCCO2)N1CCN(S(=O)(=O)c2cc(F)c(F)cc2F)CC1,< 30
6,O=S(=O)(c1ccc2c(c1)OCCO2)N1CCN(S(=O)(=O)c2ccccc2F)CC1,< 30
7,O=S(=O)(c1ccc2ccccc2c1)N1CCN(S(=O)(=O)c2c(F)cccc2F)CC1,< 30
8,O=S(=O)(NCCCNS(=O)(=O)c1c(F)cccc1F)c1ccc2c(c1)OCCO2,< 30
